The structures appear in SMILES notation. Activity calls are given as the source filed them.

The species named for experiment [1] is Mus musculus. Kind of experiment: The compound was evaluated for the analgesic activity as percentage analgesic efficacy on male albino Swiss-Webster mice with the hotplate test; inactive. Type of experiment: functional, organism-based. An outline of the steps:
(§1)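 Hot-plate test at 52.5 ± 0.1 °C, 45 s cutoff, compound dosed at its maximal nontoxic dose (the highest dose giving no visible behavioural change to blinded observers). Efficacy = (maximum reaction time − pretest time) / the same difference for morphine-HCl 8 mg/kg sc × 100.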

For experiment [2], the species on record is Mus musculus. Kind of experiment: Analgesic activity as percentage analgesic efficacy on male albino Swiss-Webster mice with the hotplate test; Inactive. Type of experiment: functional. A digest of the protocol:
as §1

The species entered for experiment [3] is Mus musculus. Kind of experiment: Analgesic activity as percentage analgesic efficacy on male albino swiss-webster mice with the hotplate test. It counts as functional. Details: concentration or dose not given beside the values. An outline of the steps:
as §1

For experiment [4], the target named is Muscarinic acetylcholine receptor (Mus musculus) (UniProt Q920H4+Q9ERZ4+P12657+P32211+Q9ERZ3). Kind of experiment: Analgesic activity after subcutaneous administration in male albino Swiss-Webster mice with the hotplate test. Type of experiment: functional, organism-based. A digest of the protocol: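 Mouse hot-plate test, plate held at 52.5 ± 0.1 °C with a 45 s cutoff. Drug given subcutaneously, 8 to 20 mice per test. Potency expressed as ED50.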

The target of experiment [5] is Muscarinic acetylcholine receptor. As to the kind of experiment: Binding affinity for [3H]QNB in membrane preparations from rat brain tissue. An outline of the steps: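 [3H]QNB binding to rat brain membrane preparations. pKi calculated with the LIGAND program, mean of at least three experiments.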
For experiment [6], the species on record is Mus musculus. Kind of experiment: The compound was evaluated for the analgesic activity as percentage analgesic efficacy on male albino Swiss-Webster mice with the hotplate test;Inactive. It counts as functional, organism-based. A digest of the protocol: as §1

Regarding `CCN1C2CCC1CC(OC(=O)C(C)c1ccc(Br)cc1)C2` (configuration not stated), in the experiment listed under Mus musculus [1], the Analgesic efficacy result is “inactive”.

For `CC(C(=O)OC1CC2CCC(C1)N2)c1ccc(Br)cc1` (configuration not stated), in the experiment listed under Mus musculus [2], the Analgesic efficacy result was “inactive”.

With `CC(C(=O)OC1CC2CCC(C1)N2C)c1ccc(C(F)(F)F)cc1` (configuration not stated), in the experiment filed under Mus musculus [3], the Analgesic efficacy turned out to be 26%. Further, the 50% effect level in experiment [4] (ED50) was put at a dose of 31 mg/kg.

Turning to `CC(C(=O)OC1CC2CCC(C1)N2C)c1ccc(N(C)C)cc1` (configuration not stated), the Analgesic efficacy entry in the experiment listed under Mus musculus [2] was “inactive”.

Regarding `CC(C(=O)OC1CC2CCC(C1)N2C)c1ccc(Br)cc1` (racemic), the Analgesic efficacy in the experiment listed under Mus musculus [3] stood at 101%.

Regarding `CN1C2CCC1CC(OC(=O)Cc1ccc(Br)cc1)C2` (configuration not stated), in the experiment filed under Mus musculus [2], the Analgesic efficacy entry was “inactive”.

`COc1ccc(C(C)C(=O)OC2CC3CCC(C2)N3C)cc1` (configuration not stated) had an Analgesic efficacy in the experiment listed under Mus musculus [3] of 97%. The compound also had an ED50 in experiment [4] of 32 mg/kg.

For the compound `CC(C(=O)OC1CC2CCC(C1)N2C)c1ccccc1` (racemic), the Analgesic efficacy in the experiment filed under Mus musculus [3] was found to be 35%. The same compound returned a 50% effective dose (ED50) in experiment [4] of 5 mg/kg.

For the compound `CC(C(=O)OC1CC2CCC(C1)N2C)c1ccc(Br)cc1` (stereo in doubt; (-)-19), the Analgesic efficacy in the experiment listed under Mus musculus [3] was determined as 83%. It took a dose of 16 mg/kg to reach the 50% effect level in experiment [4] (ED50).

Take `CC(C(=O)OC1CC2CCC(C1)N2C)c1cccs1` (configuration not stated): in the experiment listed under Mus musculus [3], the Analgesic efficacy came to 21%. The same compound had a 50% effective dose (ED50) in experiment [4] of 5.4 mg/kg.

In the case of `C[C@H](C(=O)OC1CC2CCC(C1)N2C)c1ccccc1` (some centres not stated), the Analgesic efficacy in the experiment listed under Mus musculus [3] amounted to 29%. The compound also displayed an ED50 in experiment [4] of 3.1 mg/kg.

In the experiment listed under Mus musculus [3], `CC(C(=O)OC1CC2CCC(C1)N2C)c1ccc(Cl)cc1.O=C(O)/C=C\C(=O)O` (configuration not stated) had an Analgesic efficacy of 83%. Also, the median effective dose (ED50) in experiment [4] stood at 36 mg/kg. The “Log Ki” value in experiment [5] is -7.02.

Compound `CC(C(=O)OC1CC2CCC(C1)N2C)c1ccc([N+](=O)[O-])cc1` (configuration not stated) had an Analgesic efficacy in the experiment filed under Mus musculus [3] of 38%. Further, the ED50 in experiment [4] was determined as 18 mg/kg.

`CC(C(=O)OC1CC2CCC(C1)N2C)c1ccc(F)cc1` (configuration not stated) displayed an Analgesic efficacy in the experiment filed under Mus musculus [3] of 79%. It took a dose of 31 mg/kg to reach the 50% effect level in experiment [4] (ED50).

Take `CC(Cc1ccc(Cl)cc1)C(=O)OC1CC2CCC(C1)N2C` (configuration not stated): the Analgesic efficacy result in the experiment listed under Mus musculus [2] was “inactive”.

In the experiment filed under Mus musculus [3], `CN1[C@@H]2CC[C@H]1C[C@@H](OC(=O)C(CO)c1ccccc1)C2` (mixture of isomers) came in with an Analgesic efficacy of 42%. This compound showed a 50% effective dose (ED50) in experiment [4] of 0.7 mg/kg.

As for `CCN(CC)CC#CCOC(=O)C(CO)c1ccccc1.O=C(O)C(Oc1ccccc1)C(Oc1ccccc1)C(=O)O` (configuration not stated), the Analgesic efficacy entry in the experiment listed under Mus musculus [2] is “inactive”.

With `CCN(CC)CC#CCOC(=O)C(C)c1ccc(Br)cc1` (configuration not stated), in the experiment filed under Mus musculus [2], the Analgesic efficacy entry is “inactive”.

In the experiment filed under Mus musculus [3], `CN1[C@@H]2CC[C@H]1C[C@H](OC(=O)[C@@H](CO)c1ccccc1)C2` had an Analgesic efficacy of 41%. In addition, the ED50 in experiment [4] is 0.7 mg/kg.

For the compound `CC(COC1CC2CCC(C1)N2C)c1ccc(Br)cc1` (configuration not stated), the Analgesic efficacy in the experiment filed under Mus musculus [3] turned out to be 45%. This compound also had a median effective dose (ED50) in experiment [4] of 32 mg/kg.

As for `CN1[C@@H]2CC[C@H]1C[C@H](OC(=O)[C@H](CO)c1ccccc1)C2`, in the experiment filed under Mus musculus [2], the Analgesic efficacy result was “inactive”.

`CN1CCC(OC(=O)C(CO)c2ccc(Cl)cc2)CC1` (configuration not stated): the Analgesic efficacy in the experiment filed under Mus musculus [3] was 26%. For the same compound, the ED50 in experiment [4] was 5 mg/kg.

In the experiment listed under Mus musculus [3], `O=C(OC1CC2CCC(C1)N2)C(CO)c1ccccc1` (configuration not stated) displayed an Analgesic efficacy of 35%. Further, the 50% effective dose (ED50) in experiment [4] worked out at 5 mg/kg.

Consider `CC(C(=O)OC1CC2CCC(C1)N2C)c1ccc(Br)cc1.O=C(O)/C=C\C(=O)O` (racemic), for which the “Log Ki” value in experiment [5] was -6.96.

Take `CCN1C2CCC1CC(OC(=O)C(CO)c1ccccc1)C2` (configuration not stated): the Analgesic efficacy in the experiment listed under Mus musculus [3] worked out at 33%. In experiment [4], this compound came in with a 50% effective dose (ED50) of 7.3 mg/kg.

Take `CC(C(=O)OC1CC2CCC(C1)N2C)c1ccsc1` (configuration not stated): in the experiment listed under Mus musculus [3], the Analgesic efficacy came to 44%. In experiment [4], the ED50 worked out at 22 mg/kg.

For `CC(C(=O)OC1CC2CCC(C1)N2C)c1ccc(N)cc1` (configuration not stated), the Analgesic efficacy in the experiment listed under Mus musculus [3] was found to be 41%. The compound also gave an ED50 in experiment [4] of 6 mg/kg.

As to `CCN(CC)CCOC(=O)C(C)c1ccc(Br)cc1` (configuration not stated), the Analgesic efficacy result in the experiment listed under Mus musculus [2] is “inactive”.

In the experiment filed under Mus musculus [3], `CC(C(=O)OC1CC2CCC(C1)N2Cc1ccccc1)c1ccc(Br)cc1` (configuration not stated) returned an Analgesic efficacy of 34%. The ED50 in experiment [4] is 28 mg/kg.

Consider `CN1C2CCC1CC(OC(=O)Cc1ccccc1)C2` (configuration not stated), for which, in the experiment filed under Mus musculus [2], the Analgesic efficacy entry is “inactive”.

In the experiment filed under Mus musculus [3], `CCC(C(=O)OC1CC2CCC(C1)N2C)c1ccc(Br)cc1` (configuration not stated) had an Analgesic efficacy of 81%. The ED50 in experiment [4] came out at 33 mg/kg.

`COc1ccc(C(CO)C(=O)OC2CC3CCC(C2)N3C)cc1` (configuration not stated): the Analgesic efficacy result in the experiment filed under Mus musculus [2] is “inactive”.

In the experiment filed under Mus musculus [3], `CN1C2CCC1CC(OC(=O)C(CO)c1ccc(Cl)cc1)C2` (configuration not stated) came in with an Analgesic efficacy of 37%. The compound also had an ED50 in experiment [4] of 0.6 mg/kg.

In the experiment listed under Mus musculus [3], `CC(C(=O)OC1CC2CCC(C1)N2C)c1ccc(Br)cc1` (single isomer, unassigned; (+)) registered an Analgesic efficacy of 92%. The same compound yielded an ED50 in experiment [4] of 17 mg/kg.

Regarding `CC(C(=O)OCCCN(C)C)c1ccc(Br)cc1` (configuration not stated), in the experiment listed under Mus musculus [2], the Analgesic efficacy entry was “inactive”.

In the case of `CC(C)Cc1ccc(C(C)C(=O)OC2CC3CCC(C2)N3C)cc1` (configuration not stated), the Analgesic efficacy in the experiment listed under Mus musculus [3] amounted to 40%. For the same compound, the ED50 in experiment [4] came to 27 mg/kg.

`CC(C(=O)OC1CC2CCC(C1)N2C)c1ccccc1Cl` (configuration not stated): the Analgesic efficacy in the experiment listed under Mus musculus [3] was determined as 83%. The compound further returned an ED50 in experiment [4] of 36 mg/kg.

In the case of `CC(C(=O)OC1CC2CCC(C1)N2C)c1cccc(Cl)c1` (configuration not stated), in the experiment listed under Mus musculus [3], the Analgesic efficacy came to 71%. This compound also gave a 50% effective dose (ED50) in experiment [4] of 37 mg/kg.

For `C[C@@H](C(=O)OC1CC2CCC(C1)N2C)c1ccccc1` (some centres not stated), the Analgesic efficacy result in the experiment filed under Mus musculus [6] was “inactive”.

Take `CCN(CC)CCOC(=O)C(CO)c1ccc(Cl)cc1` (configuration not stated): the Analgesic efficacy entry in the experiment listed under Mus musculus [2] was “inactive”.

For `CN(C)CCCOC(=O)C(CO)c1ccccc1.O=C(O)C(Oc1ccccc1)C(Oc1ccccc1)C(=O)O` (configuration not stated), the Analgesic efficacy entry in the experiment listed under Mus musculus [2] is “inactive”.

In the case of `CC(C(=O)OC1CC2CCC(C1)N2C)c1ccccc1Br` (configuration not stated), the Analgesic efficacy in the experiment filed under Mus musculus [3] was 62%. In experiment [4], this compound yielded an ED50 of 30 mg/kg.

`CC(C(=O)OC1CC2CCC(C1)N2C)c1ccc(Cl)c(Cl)c1` (configuration not stated) gave an Analgesic efficacy in the experiment listed under Mus musculus [3] of 42%. This compound returned an ED50 in experiment [4] of 1 mg/kg.

As to `CC(C(=O)OC1CCN(C)CC1)c1ccc(Br)cc1` (configuration not stated), the Analgesic efficacy entry in the experiment listed under Mus musculus [2] is “inactive”.

Regarding `CN1C2CCC1CC(OC(=O)C(Cl)c1ccccc1)C2` (configuration not stated), the Analgesic efficacy entry in the experiment listed under Mus musculus [2] was “inactive”.

These data come from ChEMBL document CHEMBL1127532, “Presynaptic cholinergic modulators as potent cognition enhancers and analgesic drugs. 1. Tropic and 2-phenylpropionic acid esters” (J Med Chem, 1994).
